Rows were chosen to be rich in hits. Some 2.1% of all compounds tested hit in one or more screens of this group.
PP1 counter – blocks human PP1-alpha phosphatase, a PP5 counter-screen. P62136. purified PP1alpha, OMFP fluorescence. inhibition, % at 6.7 µM. 320,000 compounds, 0.9% hits;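 active means inhibition above the mean inhibition of all tested compounds plus 3 SD, computed separately for each screening campaign, cut at about 15% in these data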
PP5 primary – blocks human protein phosphatase 5 activity. 320,000 compounds, 0.18% hits. inhibition, % at 6.7 µM. purified PP5c, OMFP substrate fluorescence. P53041;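 active means inhibition above the campaign's mean inhibition across all tested compounds plus 3 SD, cut at about 9.5% in these data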
Apaf-1 inh – human Apaf-1 inhibition | 330,000 compounds, 0.71% hits | inhibition, % at 20 µM | AID 489030 | reconstituted apoptosome caspase-3 activity, DEVD-Rh110 fluorescence; active means inhibition of at least 40% at 20 µM
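detection = Rh110 fluorescence intensity | test system = biochemical Apaf-1 apoptosome reconstitution | also added = cytochrome c and DEVD-Rh110 substrate | schedule = 30 min plus 50 min, RT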
GSTO1 inh – blocks human GSTO1 in RBBP9 counter-screen. inhibition, % at 5.96 µM. recombinant GSTO1, activity-based probe fluorescence polarization. 300,000 compounds, 1.1% hits;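 active means inhibition above the campaign mean inhibition plus 3 SD, cut at about 35% in these data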
TDP2 absorb – blocks human TDP2 phosphodiesterase activity. AID 720702. recombinant TDP2, T5PNP hydrolysis, p-nitrophenol absorbance 415 nm. inhibition, % at 12.8 µM. 370,000 compounds, 0.34% hits;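 active means inhibition above the mean of all tested compounds plus 3 SD, set per campaign, cut at about 25% in these data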
Target sequence (O95551 whole entry, looked up): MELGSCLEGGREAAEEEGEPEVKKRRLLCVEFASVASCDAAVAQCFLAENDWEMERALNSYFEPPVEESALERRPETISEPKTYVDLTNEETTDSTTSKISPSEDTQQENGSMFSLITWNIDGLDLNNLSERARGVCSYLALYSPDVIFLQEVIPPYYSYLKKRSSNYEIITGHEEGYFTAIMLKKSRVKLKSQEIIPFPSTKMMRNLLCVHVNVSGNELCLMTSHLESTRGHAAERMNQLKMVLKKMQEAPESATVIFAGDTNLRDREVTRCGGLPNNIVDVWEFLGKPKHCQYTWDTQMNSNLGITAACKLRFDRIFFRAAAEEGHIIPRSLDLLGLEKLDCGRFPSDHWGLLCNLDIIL
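Incubation: 2 h at 37 °C; Test system: recombinant human TDP2; Quantity: enzyme 120 nM; Read-out basis: percent inhibition; Medium: 50 mM Tris-HCl pH 7.5 with Mg2+, KCl, DTT, BSA; Repeats: single replicate; Compound: 12.8 µM single point, 1% DMSO; Signal: epi absorbance; Reagent: 5 mM T5PNP chromogenic substrate; Benchmarks: no-enzyme high, DMSO-plus-enzyme low.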
PP5 conf – confirmation of human PP5 phosphatase inhibitors; AID 2331; shares compounds with PP5 primary; Purified PP5, fluorogenic phosphatase substrate, fluorescence; 460 compounds, 22% hits; inhibition, % at 6.7 µM; in the data active means inhibition above about 9.5%
PP1 counter 3x – inhibits human PP1 phosphatase in PP5 counter-screen; shares compounds with PP5 primary; PP1 enzyme, fluorescent phosphatase substrate; inhibition, % at 6.7 µM; 460 compounds, 4% hits; in the data active means inhibition above about 16%
Large screens that a line does not name were inactive (follow-up assays come after a bar, where shown).

COC(=O)COc1ccc(C(c2c(C)[nH][nH]c2=O)c2c(C)[nH][nH]c2=O)cc1	none (no result: PP1 counter, PP5 primary, GSTO1 inh)
COc1ccc2occ(C(=O)c3coc4ccc(O)c(CN(C)C)c34)c2c1	PP5 primary 10.8 | PP5 conf inactive | PP1 counter 3x inactive
Cc1cc(C)cc(NC(=O)C2C3C=CC(O3)C2C(=O)O)c1 (centres undefined)	PP5 primary 20 | PP5 conf inactive | PP1 counter 3x 19
C[C@H](NC(=O)c1nc[nH]c1C(=O)N[C@@H](CCCCNC(=O)OC(C)(C)C)C(=O)OC(C)(C)C)C(=O)OC(C)(C)C	PP5 primary 9.6 | PP5 conf inactive | PP1 counter 3x inactive
CCOC(=O)Cc1csc(NC(=O)c2ccc(Cl)nc2)n1	PP5 primary 13.1 | PP5 conf inactive | PP1 counter 3x inactive
CC(C)c1[nH]nc2c1C(c1ccccc1)NC2=O (centres undefined)	none (no result: PP1 counter, PP5 primary, Apaf-1 inh, GSTO1 inh)
CC(C)C[C@H](NC(=O)c1nc[nH]c1C(=O)NC1CCN(C(=O)OC(C)(C)C)CC1)C(=O)OC(C)(C)C	none
COc1ccc(NC(=S)Nc2ccc3nc(C)c(C)nc3c2)cc1	none
COC(=O)c1ccc(C2C(C(=O)OCC(C)C)=C(C)N=C3SCCC(=O)N32)cc1 (centres undefined)	PP5 primary 10.1 | PP5 conf inactive | PP1 counter 3x inactive
N=c1c2c(-c3ccccc3)c(-c3ccccc3)oc2ncn1CCN1CCOCC1	PP5 primary 11 | PP5 conf inactive | PP1 counter 3x inactive
CN(C)S(=O)(=O)c1ccc(NC(=O)c2cc3ccccc3o2)cc1	PP5 primary 10 | PP5 conf inactive | PP1 counter 3x inactive
C=C(C)C1CC=C(C)/C(=N/NC(=O)CNc2ccc(OCC)cc2)C1 (centres undefined)	PP5 primary 9.6 (no result: TDP2 absorb) | PP5 conf inactive | PP1 counter 3x inactive
O=C(Nc1ccc(Cl)cc1)N1CCCN(c2ccc(C(F)(F)F)cc2[N+](=O)[O-])CC1	PP5 primary 12 | PP5 conf inactive | PP1 counter 3x inactive
Cc1ccc(S(=O)(=O)N2CCN(C(=O)CN3CCOCC3)C2C(C)C)cc1 (centres undefined)	PP5 primary 12 | PP5 conf inactive | PP1 counter 3x inactive
COC(=O)[C@]12C[C@H](CC(=O)N3CCSCC3)C(=O)N(CCc3ccc(OC)c(OC)c3)C1=C[C@H](C(C)(C)C)O[C@@H]2C	none (no result: PP1 counter, PP5 primary, Apaf-1 inh, GSTO1 inh)
Cn1cc(CNCCCn2ncc3ccccc32)c(-c2ccccc2F)n1	PP5 primary 16 | PP5 conf inactive | PP1 counter 3x inactive
CCCCN1C(=O)N2CCc3ccccc3C2CS1(=O)=O (centres undefined)	none (no result: PP1 counter, PP5 primary, Apaf-1 inh, GSTO1 inh)
O=C(c1ccc([N+](=O)[O-])cc1)N1CCN(c2ncc(Br)cn2)CC1	PP5 primary 11 | PP5 conf inactive | PP1 counter 3x inactive
O=C(NC1CCCCCC1)C1c2ccccc2C(=O)N1Cc1ccco1 (centres undefined)	PP5 primary 10.8 | PP5 conf inactive | PP1 counter 3x inactive
Cc1ccc(-c2cc(C(=O)NCc3cccs3)no2)cc1	PP5 primary 9.9 | PP5 conf inactive | PP1 counter 3x inactive
O=C(NCC(c1ccccc1)c1ccccc1)[C@H](Cc1c[nH]c2ccccc12)NC1(C(=O)NC2CCCCC2)CCN(Cc2ccccc2)CC1	none (no result: PP1 counter, PP5 primary, Apaf-1 inh, GSTO1 inh)
Cc1ccc(SCc2cc(=O)n3[nH]c(C)nc3n2)cc1	none
CN[C@H]1C[C@H]2c3cc(-c4ccccc4C)ccc3CCN2C[C@H]1[C@H](C)O	none (no result: PP1 counter, PP5 primary, Apaf-1 inh, GSTO1 inh)
COc1cccc(-c2cc(C(=O)Nc3cnn(Cc4ccc(F)cc4)c3)no2)c1	PP5 primary 14 | PP5 conf inactive | PP1 counter 3x inactive
O=C1CNC(=S)N1C1CCCCCC1	none
Cc1ccc(N2C(=O)C3C4C=CC(C4)C3C2=O)cc1C (centres undefined)	none
CC(C)(C)OC(=O)[C@H](Cc1ccccc1)NC(=O)c1nc[nH]c1C(=O)NC1CCN(C(=O)OC(C)(C)C)CC1	PP5 primary 10 | PP5 conf 10 | PP1 counter 3x inactive
Cc1onc(-c2ccc(Cl)cc2)c1-c1ccn(S(=O)(=O)c2ccccc2)n1	none (no result: PP1 counter, PP5 primary, Apaf-1 inh, GSTO1 inh)
O=C(O)C1C2C=CC(O2)C1C(=O)Nc1cccc(C(F)(F)F)c1 (centres undefined)	PP5 primary 33 | PP5 conf inactive | PP1 counter 3x inactive
COCc1cc(N2CCN(C(=O)OC(C)(C)C)C[C@@H]2C)ccc1N1CCN(Cc2ccccc2)[C@@H](C)C1	none (no result: PP1 counter, PP5 primary, Apaf-1 inh, GSTO1 inh)
CC1(C)Cc2c(sc(NC(=O)Nc3ccccc3)c2C(N)=O)CO1	PP5 primary 10.9 | PP5 conf inactive | PP1 counter 3x inactive
C=CCc1ccc(O)c(-c2cc(CC=C)ccc2O)c1	PP5 primary 11.4 | PP5 conf inactive | PP1 counter 3x inactive

High-throughput results as filed in PubChem BioAssay.
